ChEMBL document CHEMBL4364279, “Design, synthesis, in-silico and biological evaluation of novel chalcone-O-carbamate derivatives as multifunctional agents for the treatment of Alzheimer's disease” (Eur J Med Chem, 2019)
Calls of active or inactive are those of the source. The rule behind the calls is not given here.

Tests used:
[1] = Antioxidant activity assessed as trolox equivalents of AAPH radical scavenging activity preincubated for 15 mins followed by AAPH addition and measured every minute for 90 mins by ORAC-FL assay; type: functional
[2] = molecular target: T1, Amine oxidase [flavin-containing] B (Homo sapiens, UniProt P27338); test: biochemical; type: cell-based
T1 sequence (P27338 whole entry): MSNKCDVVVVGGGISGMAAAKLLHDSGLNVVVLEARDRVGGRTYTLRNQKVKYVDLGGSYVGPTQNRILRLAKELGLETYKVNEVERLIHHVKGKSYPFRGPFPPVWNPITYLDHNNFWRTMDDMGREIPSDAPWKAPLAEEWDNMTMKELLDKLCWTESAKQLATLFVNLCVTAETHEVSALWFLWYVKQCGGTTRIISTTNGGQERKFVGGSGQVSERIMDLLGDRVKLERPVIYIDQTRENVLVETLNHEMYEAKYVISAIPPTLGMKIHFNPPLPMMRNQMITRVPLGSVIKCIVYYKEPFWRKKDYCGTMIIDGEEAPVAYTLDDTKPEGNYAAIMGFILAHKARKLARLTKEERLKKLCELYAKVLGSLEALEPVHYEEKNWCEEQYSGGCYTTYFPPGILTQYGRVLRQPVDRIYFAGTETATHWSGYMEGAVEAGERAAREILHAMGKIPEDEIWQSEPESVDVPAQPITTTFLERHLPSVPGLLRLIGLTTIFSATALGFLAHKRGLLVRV

[3] = molecular target: T2, Amine oxidase [flavin-containing] A (Homo sapiens, UniProt P21397); test: Inhibition of recombinant human MAO-A expressed in baculovirus infected BTI insect cells at 12.5 uM using kynuramine as substrate measured after 30 mins by fluorescence based assay relative to control; details: 0.5 h
T2 sequence (P21397 whole entry): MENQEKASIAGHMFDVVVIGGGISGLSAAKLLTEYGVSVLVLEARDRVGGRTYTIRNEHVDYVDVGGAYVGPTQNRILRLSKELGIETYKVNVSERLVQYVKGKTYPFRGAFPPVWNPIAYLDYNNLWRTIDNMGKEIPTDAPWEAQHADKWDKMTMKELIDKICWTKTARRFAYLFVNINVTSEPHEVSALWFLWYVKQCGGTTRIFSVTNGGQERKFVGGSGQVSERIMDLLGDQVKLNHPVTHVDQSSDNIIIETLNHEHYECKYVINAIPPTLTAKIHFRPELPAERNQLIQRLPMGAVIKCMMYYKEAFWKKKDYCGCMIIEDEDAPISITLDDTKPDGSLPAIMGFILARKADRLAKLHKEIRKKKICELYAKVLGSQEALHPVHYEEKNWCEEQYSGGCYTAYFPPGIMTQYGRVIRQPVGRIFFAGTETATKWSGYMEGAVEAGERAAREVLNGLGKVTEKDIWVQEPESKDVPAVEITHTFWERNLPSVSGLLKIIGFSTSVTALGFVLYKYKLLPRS

[4] = molecular target: Cholinesterase (Equus caballus, UniProt P81908); test: Inhibition of equine serum BuChE using S-butyrylthiocholine iodide as susbtrate preincubated for 6 mins followed by substrate addition measured up to 3 mins by Ellman's method
Cholinesterase, sequence (P81908 whole entry): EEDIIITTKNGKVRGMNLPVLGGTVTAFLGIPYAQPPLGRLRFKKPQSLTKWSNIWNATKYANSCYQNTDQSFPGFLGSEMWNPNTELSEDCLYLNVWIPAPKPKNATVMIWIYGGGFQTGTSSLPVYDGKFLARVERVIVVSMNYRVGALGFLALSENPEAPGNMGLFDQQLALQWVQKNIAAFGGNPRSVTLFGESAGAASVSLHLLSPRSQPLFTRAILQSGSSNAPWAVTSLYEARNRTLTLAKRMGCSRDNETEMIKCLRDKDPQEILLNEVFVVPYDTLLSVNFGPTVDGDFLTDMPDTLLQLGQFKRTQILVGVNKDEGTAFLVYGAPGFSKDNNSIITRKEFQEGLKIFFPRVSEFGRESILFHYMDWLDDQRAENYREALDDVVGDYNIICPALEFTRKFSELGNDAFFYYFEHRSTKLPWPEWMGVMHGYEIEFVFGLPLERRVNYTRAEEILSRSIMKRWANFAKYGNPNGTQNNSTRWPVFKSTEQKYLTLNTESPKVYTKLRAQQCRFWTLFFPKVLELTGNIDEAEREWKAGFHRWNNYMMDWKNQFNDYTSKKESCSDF

[5] = molecular target: Acetylcholinesterase (AChE) (Electrophorus electricus, UniProt O42275); test: Inhibition of electric eel AChE at 25 uM using acetylthiocholine iodide as substrate incubated for 15 mins by Ellman's method relative to control; details: electric eel acetylcholinesterase (isolated enzyme), probe acetylthiocholine iodide
Acetylcholinesterase (AChE), sequence (O42275 whole entry): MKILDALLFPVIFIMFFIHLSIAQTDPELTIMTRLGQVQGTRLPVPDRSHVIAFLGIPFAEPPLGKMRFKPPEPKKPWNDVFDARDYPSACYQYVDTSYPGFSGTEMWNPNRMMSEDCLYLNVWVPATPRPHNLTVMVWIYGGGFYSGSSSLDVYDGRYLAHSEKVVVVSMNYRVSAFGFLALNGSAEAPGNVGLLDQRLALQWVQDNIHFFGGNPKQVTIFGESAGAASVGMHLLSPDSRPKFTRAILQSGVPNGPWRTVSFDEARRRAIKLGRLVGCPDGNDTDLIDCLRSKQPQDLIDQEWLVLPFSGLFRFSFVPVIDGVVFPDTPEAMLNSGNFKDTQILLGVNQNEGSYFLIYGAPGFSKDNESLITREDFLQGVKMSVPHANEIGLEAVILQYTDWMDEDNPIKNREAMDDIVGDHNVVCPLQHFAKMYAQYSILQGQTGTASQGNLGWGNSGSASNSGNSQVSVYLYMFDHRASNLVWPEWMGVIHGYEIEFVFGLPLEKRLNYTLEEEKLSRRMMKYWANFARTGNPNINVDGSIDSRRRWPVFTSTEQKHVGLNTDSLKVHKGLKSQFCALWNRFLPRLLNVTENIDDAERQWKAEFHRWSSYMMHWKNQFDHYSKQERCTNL

[6] = molecular target: Amyloid-beta precursor protein (Homo sapiens) (UniProt P05067); test: Inhibition of self-induced amyloid beta (1 to 42) (unknown origin) aggregation at 25 uM after 24 hrs by thioflavin-T based fluorescence assay relative to control
Amyloid-beta precursor protein (Homo sapiens), sequence (P05067 whole entry): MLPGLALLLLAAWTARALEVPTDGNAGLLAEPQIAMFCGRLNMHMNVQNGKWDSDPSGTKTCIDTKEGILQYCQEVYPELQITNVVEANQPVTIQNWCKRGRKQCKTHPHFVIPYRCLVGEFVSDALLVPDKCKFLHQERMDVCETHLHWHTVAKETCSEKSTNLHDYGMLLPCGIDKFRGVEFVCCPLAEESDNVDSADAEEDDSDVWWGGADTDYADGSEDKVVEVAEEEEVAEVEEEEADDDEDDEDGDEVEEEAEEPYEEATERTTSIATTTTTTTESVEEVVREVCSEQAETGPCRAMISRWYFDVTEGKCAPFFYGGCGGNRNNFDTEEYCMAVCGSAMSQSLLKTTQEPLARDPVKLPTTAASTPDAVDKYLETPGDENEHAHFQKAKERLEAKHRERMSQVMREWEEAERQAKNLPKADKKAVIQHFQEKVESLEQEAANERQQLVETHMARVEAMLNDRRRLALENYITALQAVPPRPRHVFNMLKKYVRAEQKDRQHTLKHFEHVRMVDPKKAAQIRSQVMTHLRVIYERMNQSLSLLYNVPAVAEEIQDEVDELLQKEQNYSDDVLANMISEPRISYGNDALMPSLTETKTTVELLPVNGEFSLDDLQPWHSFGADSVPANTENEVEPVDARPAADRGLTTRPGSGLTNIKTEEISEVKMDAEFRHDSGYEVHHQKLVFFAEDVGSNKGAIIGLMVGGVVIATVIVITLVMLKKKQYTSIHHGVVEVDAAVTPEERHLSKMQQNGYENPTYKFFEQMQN

[7] = test system: Mus musculus; test: Reversal of scopolamine-induced memory cognitive memory impairment in Kunming mouse assessed as change in spontaneous alteration behavior at 6 mg/kg, ig pretreated for 30 mins followed by scopolamine challenge and after 30 mins by Y-maze test (reference value: 45.6%); type: functional
[8] = molecular target: Cholinesterase (Equus caballus) (UniProt P81908); test: Reversible inhibition of equine serum BuChE assessed as enzyme activity at IC50 using butyrylthiocholine iodide as substrate by Ellman's method relative to control; design: scale not given: the % may be the effect or the level left
Cholinesterase (Equus caballus), sequence (P81908 whole entry): as the sequence (P81908 whole entry) above

[9] = molecular target: Cholinesterase (Equus caballus) (UniProt P81908); test: Reversible inhibition of equine serum BuChE assessed as enzyme activity at 0.1 times IC50 using butyrylthiocholine iodide as substrate by Ellman's method relative to control; design: scale not given: the % may be the effect or the level left
Method in brief: (§1)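 Reversibility tested by recovery of equine serum BuChE activity after dilution of inhibitor, with activity monitored over time up to 240 min by the Ellman method (DTNB read at 412 nm). Activity expressed relative to untreated control. Three independent experiments.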

[10] = test system: Mus musculus; test: Effect on total arm entries in Kunming mouse model of scopolamine-induced cognitive impairment in at 6 mg/kg, ig pretreated for 30 min followed by scopolamine challenge and measured after 30 mins by Y-maze test; type: ADME, organism-based; details: in vivo, po, 0.5 h
[11] = molecular target: Cholinesterase (Equus caballus) (UniProt P81908); test: Reversible inhibition of equine serum BuChE assessed as enzyme activity at 0.1 times IC50 using butyrylthiocholine iodide as substrate measured at 120 mins by Ellman's method relative to control; design: scale not given: the % may be the effect or the level left; method in brief: as §1
[12] = Metal chelating activity of the compound assessed as formation of Al3+-compound complex at 37.5 uM after 30 mins by UV-vis absorption spectra analysis
Method in brief: (§2)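 Metal binding examined by plate-reader absorbance scan using CuCl2, ZnCl2, AlCl3, FeSO4, CuCl and Fe(NO3)3 as metal sources.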

[13] = Metal chelating activity of the compound assessed as formation of Cu2+-compound complex at 37.5 uM after 30 mins by UV-vis absorption spectra analysis; method in brief: as §2
[14] = Metal chelating activity of the compound assessed as formation of Zn2+-compound complex at 37.5 uM after 30 mins by UV-vis absorption spectra analysis; method in brief: as §2
[15] = in vitro; details: PAMPA, pH 7.4
[16] = Metal chelating activity of the compound assessed as formation of Fe2+-compound complex at 37.5 uM after 30 mins by UV-vis absorption spectra analysis; method in brief: as §2
[17] = test system: PC-12; test: Neuroprotective activity against H2O2-induced cell death in rat PC12 cells assessed as cell viability at 10 uM pretreated for 2 hrs followed by H2O2 addition measured after 30 mins by MTT assay (reference value: 49.6%); type: functional; details: read-out: Activity
[18] = test system: PC-12; test: Neuroprotective activity against H2O2-induced cell death in rat PC12 cells assessed as cell viability at 1 uM pretreated for 2 hrs followed by H2O2 addition measured after 30 mins by MTT assay (reference value: 49.6%); type: functional; details: read-out: Activity
[19] = Disaggregation of Cu2+ induced preformed fibrils of amyloid beta (1 to 42) (unknown origin) at 25 uM preincubated with Cu2+ for 24 hrs followed by compound addition and measured after 24 hrs by thioflavin-T based fluorescence assay relative to control
Method in brief: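 Aβ1-42 (25 µM) and Cu2+ (25 µM) preincubated at 37 °C for 24 h, then compound (25 µM) added and incubated a further 24 h at 37 °C. ThT (5 µM in 50 mM glycine-NaOH, pH 8.5) added; fluorescence at ex 446/em 490 nm, background subtracted, % vs no-compound control. Three independent experiments.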

[20] = Inhibition of Cu2+-induced amyloid beta (1 to 42 residues) (unknown origin) aggregation at 25 uM after 24 hrs by thioflavin-T based fluorescence assay relative to control
Method in brief: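 Aβ1-42 (25 µM) and Cu2+ (25 µM) incubated at 37 °C for 24 h with or without compound (25 µM). ThT (5 µM in 50 mM glycine-NaOH, pH 8.5) then added; fluorescence read at ex 446/em 490 nm. Inhibition = (1−IFi/IFc)×100 after background subtraction. Three independent experiments.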

[21] = molecular target: Cholinesterase (Equus caballus) (UniProt P81908); test: Inhibition of equine serum BuChE at 25 uM using S-butyrylthiocholine iodide as susbtrate preincubated for 6 mins followed by substrate addition measured up to 3 mins by Ellman's method

Structure (SMILES) | Activity [1] [µMequiv/µM] | IC50 [2] [µM] | inhibition at 12.5 µM [3] [%] | IC50 [4] [µM] | inhibition at 0.25 h, 25 µM [5] [%] | inhibition [6] [%] | further results
O=C(/C=C/c1cccc(OC(=O)N(c2ccccc2)c2ccccc2)c1)c1ccccc1O | 1.1 | 4.9 | 18.2 | 56.2 | 18.9 | – | –
CCN(CC)C(=O)Oc1cccc(/C=C/C(=O)c2ccccc2OC(=O)N(CC)CC)c1 | 0.31 | 3.3 | 21.1 | 3.1 | 21.9 | 51.5 | –
CCN(C)C(=O)Oc1cccc([C@H](C)N(C)C)c1 [RIVASTIGMINE] | – | – | – | – | – | – | Activity [7]: 65.3%; Activity [8]: 49.8%; Activity [9]: 46.9%; Activity [10]: Non-Toxic; Activity [11]: 71.6%
COc1cc2c(cc1OC)C(=O)C(CC1CCN(Cc3ccccc3)CC1)C2 (stereo unspecified) | – | – | – | – | – | – | Activity [8]: 54.1%; Activity [11]: 104%
CCN(CC)C(=O)Oc1cccc(/C=C/C(=O)c2ccccc2O)c1 | 1.3 | 1.8 | 38.1 | 4.8 | 16.9 | – | –
CCN(C)C(=O)Oc1cccc(/C=C/C(=O)c2ccccc2OC(=O)N(C)CC)c1 | 0.35 | 3.7 | 28.4 | 1.2 | 35.4 | 53.1 | Activity [8]: 49.7%; Activity [9]: 50.7%; Activity [12]: inactive; Activity [13]: inactive; Activity [14]: inactive; Papp at 100 ug/ml [15]: 23.1 ×10⁻⁶ cm/s; Activity [11]: 70.9%; Activity [16]: inactive; viability at 10 µM [17]: 63.2%; viability at 1 µM [18]: 53.7%
CON(C)C(=O)Oc1cccc(/C=C/C(=O)c2ccccc2O)c1 | 1.2 | 2.6 | 33.8 | 3.2 | 30.4 | 61.4 | –
O=C(/C=C/c1cccc(OC(=O)N2CCOCC2)c1)c1ccccc1OC(=O)N1CCOCC1 | 0.32 | 5.2 | 20.9 | 2 | 20.8 | 49.2 | –
CN(C)C(=O)Oc1cccc(/C=C/C(=O)c2ccccc2O)c1 | 1.1 | 0.8 | 19.9 | 2.51 | 28.8 | 60.2 | –
CN(C)C(=O)Oc1cccc(/C=C/C(=O)c2ccccc2OC(=O)N(C)C)c1 | 0.32 | 2.9 | 18.9 | 4.5 | 11.7 | – | –
O=C(/C=C/c1cccc(OC(=O)N2CCOCC2)c1)c1ccccc1O | 1.2 | 3.1 | 17.4 | 5.1 | 24.3 | – | –
COc1cc(/C=C/C(=O)CC(=O)/C=C/c2ccc(O)c(OC)c2)ccc1O | – | – | – | – | – | – | Activity [19]: 58.2%; inhibition [20]: 73.4%
O=C(/C=C/c1cccc(OC(=O)N(c2ccccc2)c2ccccc2)c1)c1ccccc1OC(=O)N(c1ccccc1)c1ccccc1 | 0.33 | 6.3 | 18.2 | 42.6 | 27.1 | – | –
O=C(/C=C/c1cccc(O)c1)c1ccccc1O | 2.6 | 1.1 | 28.1 | – | 23.3 | 70.6 | inhibition [21]: 28.9%
CON(C)C(=O)Oc1cccc(/C=C/C(=O)c2ccccc2OC(=O)N(C)OC)c1 | 0.32 | 4.6 | 10.3 | 1.5 | 45.4 | 49.9 | –
